Reduction data for 78 compounds are collected here from ChEMBL document CHEMBL1124108, “Antihypertensive thiadiazoles. 2. Vasodilator activity of some 2-aryl-5-guanidino-1,3,4-thiadiazoles” (1988).

The test system of one assay is Rattus norvegicus. Kind of assay: Maximum percentage reduction in mean arterial blood pressure in metacorticoid (DOCA) hypertensive rats at a standard oral dose of 100 mg/kg. In kind it is functional. Put shortly:
(§1)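 Rats were DOCA hypertensive. For oral dosing, food was withdrawn 18 h before; rats dosed ip were not starved. The vehicle was isotonic saline. Pressure was recorded by transducer under minimal restraint: twice before dosing, then at 1, 2, 3, 5 and 22 h. MABP was taken as diastolic + one-third pulse pressure. The value is the maximum % fall from the mean of the two pretreatment readings, n = 3-5.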
`Cl.N=C(N)Nc1nnc(-c2ccc(C(F)(F)F)cc2)s1` came in with a Reduction of 18%.
In turn, `Cc1ccccc1-c1nnc(Nc2ncc[nH]2)s1.Cl` yielded a Reduction of 40%.
For `Cc1ccccc1-c1nnc(NC(=N)NCCN)s1.Cl`, the Reduction was 32%.
Regarding `CSCC/N=C(/N)Nc1nnc(-c2ccccc2C)s1.Cl`, the Reduction was 18%.
Take `Cl.N=C(N)Nc1nnc(-c2cccc(C(F)(F)F)c2)s1`: the Reduction is listed as 14%.
`Cl.N=C(N)Nc1nnc(-c2ccccc2)s1` returned a Reduction of 30%.
In the case of `C=CCNC(=N)Nc1nnc(-c2ccccc2C)s1.Cl`, the Reduction is recorded as 28%.
Still for that read-out and setting: under `Cl.N=C(N)Nc1nnc(-c2ccccc2F)s1` stands 31%; under `Cl.N=C(N)Nc1nnc(-c2cccc(F)c2)s1`, 20%.
For the compound `Cl.N=C(N)Nc1nnc(-c2ccc(F)cc2)s1`, the Reduction is 20%.
With `Cc1ccccc1-c1nnc(NC2=NCCCN2)s1.Cl`, the Reduction is 13%.
The same measure, in the same setting: under `Cl.N=C(N)Nc1nnc(-c2cccc(Cl)c2)s1` stands 12%.
With `Cc1ccccc1-c1nnc(N/C(N)=N\CCCN(C)C)s1.Cl`, the Reduction came to 20%.
The same measure, in the same setting: to `Cc1ccccc1-c1nnc(N/C(N)=N\C(C)C)s1.Cl` belongs 23%; to `Cc1ccccc1-c1nnc(NC(=N)NCCc2ccccc2)s1.Cl`, 29%.
The same measure, in the same setting: under `Cc1ccc(-c2nnc(NC3=NCCN3)s2)c(C)c1.Cl` stands 24%.
In turn, `Cc1ccccc1-c1nnc(NC(=N)NC(C)(C)C)s1.Cl` displayed a Reduction of 18%.
`Cc1ccccc1-c1nnc(NC2=NC(C)(C)CN2)s1.Cl` returned a Reduction of 15%.
On to `Cl.N=C(N)Nc1nnc(-c2ccccc2C(F)(F)F)s1`, for which the Reduction amounted to 26%.
In the case of `Cl.Ic1ccccc1-c1nnc(NC2=NCCN2)s1`, the Reduction worked out at 33%.
The compound `CC(=O)NCC/N=C(/N)Nc1nnc(-c2ccccc2C)s1` returned a Reduction of 21%.
On to `CO/N=C(/N)Nc1nnc(-c2ccccc2C)s1.Cl`, for which the Reduction is 29%.
With `Cl.N=C(N)Nc1nnc(-c2ccccc2Cl)s1`, the Reduction was 30%.

The subject of another assay is Rattus norvegicus. Description: Maximum percentage reduction in mean blood pressure in metacorticoid (DOCA) hypertensive rats at a standard oral dose of 100 mg/kg. It counts as functional. A digest of the protocol:
as §1
As for `Cc1ccccc1-c1nnc(NC(=N)N2CCN(C)CC2)s1.Cl`, the Reduction is listed as 18%.
`Cc1ccc(-c2nnc(N=C(N)N)s2)cc1C.Cl` displayed a Reduction of 33%.
Still for that read-out and setting: under `COCC/N=C(/N)Nc1nnc(-c2ccc(C)cc2C)s1.Cl` stands 31%.
In turn, `Cc1ccc(F)cc1-c1nnc(N=C(N)N)s1.Cl` showed a Reduction of 21%.
`C/N=C(/NC)Nc1nnc(-c2ccccc2C)s1.Cl` displayed a Reduction of 27%.
Regarding `Cc1ccccc1-c1nnc(NC(=N)NCC2CCCO2)s1.Cl` (stereo not drawn), the Reduction was determined as 17%.
`Cc1cccc(-c2nnc(N=C(N)N)s2)c1.Cl`: the Reduction turned out to be 19%.
Consider `Cc1ccccc1-c1nnc(NC(=N)N(C)CC(C)O)s1.Cl` (stereo not drawn), for which the Reduction is 21%.
Compound `COCC/N=C(/N)Nc1nnc(-c2ccc(F)cc2C)s1.Cl` displayed a Reduction of 33%.
Take `Cc1ccccc1-c1nnc(NC(=N)NCc2ccccc2)s1.Cl`: the Reduction is 12%.
Same read-out and setting: to `Cl.N=C(N)Nc1nnc(-c2ccccn2)s1` belongs 19%.
In the case of `Cl.N=C(N)Nc1nnc(-c2cccc3ccccc23)s1`, the Reduction is 20%.
The compound `Cl.N=C(N)Nc1nnc(-c2ccc(Cl)c(Cl)c2)s1` came in with a Reduction of 15%.
The compound `CC(C)(C)c1ccccc1-c1nnc(N=C(N)N)s1` returned a Reduction of 22%.
Still for that read-out and setting: to `Cc1ccccc1-c1nnc(NC(=N)NCCO)s1.Cl` belongs 35%.
Still for that read-out and setting: to `CCC/N=C(/N)Nc1nnc(-c2ccccc2C)s1.Cl` belongs 32%; to `COc1cc(C)c(-c2nnc(N=C(N)N)s2)cc1OC.Cl`, 24%.
`COCC/N=C(/N)Nc1nnc(-c2ccccc2I)s1.Cl` came in with a Reduction of 33%.
`CSc1ccccc1-c1nnc(N=C(N)N)s1.Cl` came in with a Reduction of 13%.
Consider `Cl.N=C(N)Nc1nnc(-c2ccco2)s1`, for which the Reduction was 24%.
The same measure, in the same setting: to `Cl.N=C(N)Nc1nnc(-c2ccccc2[N+](=O)[O-])s1` belongs 17%; to `Cc1cccc(-c2nnc(N=C(N)N)s2)c1C.Cl`, 14%.
`COc1ccccc1-c1nnc(N=C(N)N)s1.Cl` yielded a Reduction of 26%.
Consider `COCC/N=C(/N)Nc1nnc(-c2ccc(OC)c(OC)c2)s1.Cl`, for which the Reduction is 20%.
Compound `C[S+]([O-])c1ccccc1-c1nnc(N=C(N)N)s1.Cl` (stereo not drawn) displayed a Reduction of 15%.
Still for that read-out and setting: to `COCCC/N=C(/N)Nc1nnc(-c2ccccc2C)s1.Cl` belongs 33%.
In turn, `Cc1cc(F)ccc1-c1nnc(N=C(N)N)s1.Cl` showed a Reduction of 34%.
The same measure, in the same setting: to `Cc1ccccc1-c1nnc(NC(=N)NCCCO)s1.Cl` belongs 24%; to `CCCC/N=C(/NC)Nc1nnc(-c2ccccc2C)s1.Cl`, 28%; to `C/N=C(/N)Nc1nnc(-c2ccccc2C)s1`, 31%.
`CCCOc1ccccc1-c1nnc(N=C(N)N)s1.Cl`: the Reduction is given as 12%.
Regarding `COc1cccc(OC)c1-c1nnc(N=C(N)N)s1`, the Reduction amounted to 16%.
In turn, `Cc1ccccc1-c1nnc(NC(=N)N2CCOCC2)s1.Cl` yielded a Reduction of 16%.
The same measure, in the same setting: under `CCOCC/N=C(/N)Nc1nnc(-c2ccccc2C)s1.Cl` stands 34%.
On to `Cc1ccsc1-c1nnc(N=C(N)N)s1.Cl`, for which the Reduction amounted to 14%.
`CCCCC/N=C(/N)Nc1nnc(-c2ccccc2C)s1.Cl` yielded a Reduction of 23%.
Turning to `COc1ccc(-c2nnc(N=C(N)N)s2)cc1OC.Cl`, the Reduction is on record as 21%.
As to `Cl.N=C(N)Nc1nnc(-c2ccccc2N)s1`, the Reduction stood at 14%.
With `Cc1ccccc1-c1nnc(NC(=N)NC2CCCC2)s1.Cl`, the Reduction is recorded as 20%.
The same measure, in the same setting: under `Cc1cc(C)cc(-c2nnc(N=C(N)N)s2)c1.Cl` stands 18%; under `CCc1ccccc1-c1nnc(N=C(N)N)s1`, 12%; under `Cl.N=C(N)Nc1nnc(-c2cccs2)s1`, 32%.
On to `CCC[S+]([O-])c1ccccc1-c1nnc(N=C(N)N)s1.Cl` (stereo not drawn), for which the Reduction came out at 13%.
`Cc1ccccc1-c1nnc(NC(=N)N(C)C)s1.Cl` registered a Reduction of 18%.

In a further assay the test system is Rattus norvegicus. Kind of assay: Maximum percentage reduction in mean blood pressure in metacorticoid (DOCA) hypertensive rats at a standard oral dose of 100 mg/kg; IA = Inactive;Maximum percentage fall in MABP <10%. In kind it is functional, organism-based. On the set-up: dose 100 mg/kg. A digest of the protocol: as §1
Consider `Cc1cccc(C)c1-c1nnc(N=C(N)N)s1`, for which the Reduction entry is “Not significant”.
On to `Cc1ccc(C)c(-c2nnc(N=C(N)N)s2)c1`, for which the Reduction entry was “Not significant”.
Take `N=C(N)Nc1nnc(-c2ccccc2-c2ccccc2)s1`: the Reduction result was “Not significant”.
In the case of `Cc1ccc(-c2nnc(N=C(N)N)s2)cc1`, the Reduction result is “Not significant”.
The same measure, in the same setting: under `N=C(N)Nc1nnc(C2CCCCC2)s1` stands “Not significant”.
Take `CCCC/N=C(\NCCCN(C)C)Nc1nnc(-c2ccccc2C)s1`: the Reduction entry is “Not significant”.
In the case of `Cc1ccccc1-c1nnc(NC(=N)N2CCCC2)s1`, the Reduction entry is “Not significant”.
Turning to `Cc1ccc(-c2nnc(N=C(N)N)s2)c(C)c1`, the Reduction entry is “Not significant”.
As to `COc1cccc(-c2nnc(N=C(N)N)s2)c1`, the Reduction entry was “Not significant”.
Still for that read-out and setting: to `Cc1ccccc1-c1nnc(NC(=N)NC2CCC2)s1` belongs “Not significant”; to `Cc1ccccc1-c1nnc(N=C2N(C)CCN2C)s1`, “Not significant”.
